A selection: hits, their analogues and other compounds. The true share with any hit is near 3.5%.
RGS4 block = RGS4 inhibitors, primary screen, cell-based, HEK293 M3R inducible RGS4, calcium flux | Fluo-4 calcium flux; hits give high values; triggered by carbachol at its EC20 | B-score at 10 µM | 310,000 tested, 0.45% active;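 active = B-score, a plate-corrected calcium signal, over three deviations above library mean, with baseline fluorescence within five deviations of library mean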;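 also: RGS4 expression induced by doxycycline in cells with stable M3 receptor; B-score is computed from the integrated fluorescence ratio over baseline after carbachol; higher B-score means a larger calcium signal and so more RGS4 inhibition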
Target sequence (P49798 whole entry, looked up): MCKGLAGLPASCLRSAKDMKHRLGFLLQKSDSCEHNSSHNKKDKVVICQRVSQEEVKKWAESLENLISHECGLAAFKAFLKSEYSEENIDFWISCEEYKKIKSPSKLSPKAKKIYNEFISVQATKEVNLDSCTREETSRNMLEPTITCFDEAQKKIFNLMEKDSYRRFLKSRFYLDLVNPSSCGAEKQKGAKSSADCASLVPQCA
RGS4 act = RGS4 potentiators or activators, primary screen, cell-based, HEK293 M3R inducible RGS4, calcium flux; carbachol calcium flux Fluo4; hits give low values; B-score at 10 µM; 310,000 tested, 0.92% active;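 active = B-score of the integrated calcium signal more than 4 SD below the library mean, with starting fluorescence not abnormally high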;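 also: negative B-score means reduced calcium response which marks RGS4 activation or potentiation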
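Assay system: Inducible-RGS4 HEK293 cells carrying M3 receptor | Schedule: Compound preincubation 20 min at room temperature before agonist | Signal: Kinetic calcium fluorescence imaging with Fluo4-AM dye, 2 µM | Read-out basis: B score from integrated fluorescence ratio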
MrgX1 antag = antagonists of human MrgX1 receptor, primary screen, HEK293 cells, Fluo-4 calcium flux; BAM8-22 antagonism; hits give low values; B-score at 10 µM; 310,000 tested, 1.3% active; Mas-related G-protein coupled receptor member X1 (Homo sapiens), Q96LB2;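 active = calcium-response B-score plate-corrected more than 3 library SD below zero, starting fluorescence within 5 deviations, no agonist response on first addition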;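 also: peak minus trough fluorescence over baseline after final BAM8-22 challenge near maximal dose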
Target sequence (Q96LB2 whole entry, looked up): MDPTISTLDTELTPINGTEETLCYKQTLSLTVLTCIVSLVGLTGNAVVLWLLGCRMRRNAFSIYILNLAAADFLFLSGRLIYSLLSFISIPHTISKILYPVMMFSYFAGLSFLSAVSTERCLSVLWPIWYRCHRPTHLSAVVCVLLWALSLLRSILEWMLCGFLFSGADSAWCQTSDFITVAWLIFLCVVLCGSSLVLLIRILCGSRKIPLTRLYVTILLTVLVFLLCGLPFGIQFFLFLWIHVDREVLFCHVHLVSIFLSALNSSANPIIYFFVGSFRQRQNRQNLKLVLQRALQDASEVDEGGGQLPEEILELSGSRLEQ
MrgX1 PAM = positive allosteric modulators of MrgX1, primary screen, HEK293 cells, Fluo-4 calcium flux. 310,000 tested, 0.63% active. Mas-related G-protein coupled receptor member X1 (Homo sapiens), Q96LB2. AID 588675, 2011. B-score at 10 µM. FDSS; hits give high values;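 active = plate-corrected calcium response at least 3 library SD above typical, normal starting fluorescence, not activating the receptor alone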;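 also: compound read alongside a low EC10 to EC30 dose of BAM8-22 agonist; peak minus trough fluorescence over baseline measured at the second addition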
MrgX1 agonist = agonists of human MrgX1 receptor, primary screen, HEK293 cells, Fluo-4 calcium flux; Mas-related G-protein coupled receptor member X1 (Homo sapiens), Q96LB2; Fluo-4 calcium fluorescence, agonist mode; hits give high values; B-score at 10 µM; 310,000 tested, 0.44% active; AID 588627, 2011;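 active = calcium response B-score plate-corrected fluorescence ratio at least 3 library SD, with starting fluorescence B-score inside 5 SD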
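Material: MrgX1-expressing HEK293 cells / Dosing: compound as first of three additions / Incubation: overnight seeding, then 1 h dark dye loading / Signal: Fluo-4 NW calcium fluorescence / Evaluation: B-scored fluorescence response ratio / Benchmarks: positive and negative control wells on each plate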
MrgX1 PAM conf = MrgX1 positive allosteric modulators, duplicate retest, confirmation, HEK293 cells, Fluo-4 calcium flux | shares compounds with MrgX1 PAM | Fluo-4 calcium fluorescence, FDSS | activation (ratio percentage), % at 10 µM | 1,200 tested, 13% active;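 active = ratio at least 3 SD above the weak peptide control, stable starting fluorescence, no direct agonism earlier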;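 also: compound followed by low BAM8-22 agonist challenge near EC20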
MrgX1 ant reconf = MrgX1 receptor antagonists, duplicate retest, confirmation, HEK293 cells, Fluo-4 calcium flux | BAM8-22 calcium flux; hits give low values | 2,300 tested, 19% active | AID 602420, 2012 | remaining BAM8-22 calcium response % of control (hits give low values), % at 10 µM | shares compounds with MrgX1 antag;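 active = remaining agonist calcium response no higher than 100% minus 3 SD of agonist-only control wells, with starting fluorescence near control levels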;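 also: agonist BAM8-22 given at a near maximal EC90 to ECmax level; peak minus minimum fluorescence divided by baseline after agonist addition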
HEK293 Ca flux = nonspecific calcium signal in parental HEK293, confirmation, counter-screen for MrgX1 antagonist project, parental HEK293 cells, Fluo-4 calcium flux. shares compounds with MrgX1 antag. fluorescence ratio F(max-min)/F0 at 10 µM. 4,000 tested, 2% active. Fluo-4 calcium fluorescence, FDSS;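 active = duplicate-averaged calcium fluorescence ratio at least three times the standard deviation of buffer wells, a nonspecific response in parental cells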
HEK293 Ca counter = calcium response in parental HEK293 cells, primary screen, counter-screen for MrgX1 allosteric activator project, cell-based, Fluo-4 calcium flux, duplicate | fluorescence ratio F(max-min)/F0 at 10 µM | Fluo-4 fluorescence ratio; hits give high values | 4,000 tested, 0.4% active | shares compounds with MrgX1 antag;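 active = calcium fluorescence ratio, averaged over duplicates, at least 3 SD of the buffer-well ratio, meaning a nonspecific response in receptor-free cells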;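 also: untransfected parental HEK293 lacking MrgX1 used as counterscreen for MrgX1 allosteric activators; fluorescence change taken during the second addition on a kinetic imager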
HEK293 Ca cntr2 = calcium response in parental HEK293 cells, primary screen, counter-screen for MrgX1 agonist project, cell-based, Fluo-4 calcium flux, duplicate, agonist mode; shares compounds with MrgX1 antag; Fluo-4 calcium fluorescence (FDSS); hits give high values; fluorescence ratio F(max-min)/F0 at 10 µM; 4,000 tested, 8.7% active;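 active = calcium fluorescence ratio at least three times the spread of buffer wells, meaning a non-specific response in parental cells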
A number is an active result; – = inactive; · = no result given.

SMILES	RGS4 block	RGS4 act	MrgX1 antag	MrgX1 PAM	MrgX1 agonist	MrgX1 PAM conf	HEK293 Ca flux	HEK293 Ca counter	HEK293 Ca cntr2	others
COc1ccccc1NS(=O)(=O)c1cc(-c2cnc(C3CC3)o2)ccc1C	–	–	–	14	–	–	–	–	–
C/C(=N\NC(=O)c1ccc(Cn2cc(Br)cn2)o1)c1cccc(NC(=O)C(C)(C)C)c1	–	–	–	–	–	·	·	·	·
CCOC(=O)c1cnc(SC)nc1Oc1cccc(NS(=O)(=O)c2ccc(Cl)cc2)c1	–	–	-8.7	–	–	·	–	–	–	MrgX1 ant reconf=73%
O=C(CCl)Nc1cc(-c2ccccc2)nn1-c1ccccc1	–	–	-5.3	–	–	·	–	–	57	MrgX1 ant reconf=–
COc1ccc(N2C(=O)CSC2c2ccccc2)cc1 (stereo unspecified)	–	–	–	–	–	·	·	·	·
COC(=O)c1ccc(NS(=O)(=O)c2ccc(Cl)cc2)o1	–	–	–	22	–	12.4%	–	–	–
Cn1ccs/c1=N\S(=O)(=O)c1ccc(F)cc1	–	–	-5	–	–	·	–	–	–	MrgX1 ant reconf=–
CCOc1ccc2[nH]cc(C(=O)NCc3ccccc3)c(=O)c2c1	–	–	–	–	–	·	·	·	·
OCCCCCNc1ncnc2ccccc12	–	–	–	23	–	–	–	–	–
O=C(NCCSCc1ccc(Cl)cc1)c1cccs1	–	–	–	–	–	·	·	·	·
O=C(COC(=O)CC1Sc2ccccc2NC1=O)NCc1ccccc1 (stereo unspecified)	–	–	-11	–	–	·	–	–	–	MrgX1 ant reconf=–
Cc1ccc(-n2c(C)c3c(C)nnc(C)c3c2C)cc1N	–	–	–	22	–	–	–	–	–
CCc1ccc(C(=O)NNC(=O)CN2C(=O)NC(CC)(c3ccccc3)C2=O)cc1 (stereo unspecified)	–	–	–	–	–	·	·	·	·
O=C(Cc1ccccc1)NCC(=O)OCc1cccc([N+](=O)[O-])c1	–	–	–	–	–	·	·	·	·
COc1ccc(/C=C/C(=O)c2cccc(-n3cnnn3)c2)cc1O	–	–	–	–	–	·	·	·	·
CCOC(=O)c1ccccc1NC(=O)COC(=O)C1CCN(S(=O)(=O)c2ccccc2C(=O)OC)CC1	–	–	-11	–	–	·	–	–	–	MrgX1 ant reconf=–
C=CCn1c(=O)/c(=C/c2ccc(Cl)cc2)s/c1=C(/C#N)c1nnc2n1CCCCC2	–	–	–	–	–	·	·	·	·
CN(Cc1ccc(N(C)C)cc1)C(=O)c1cc2ccccc2o1	–	–	–	12	–	8.2%	–	–	–
COc1ccc(C2NC(=O)NC(c3ccccc3)=C2c2nc3ccccc3s2)cc1 (stereo unspecified)	–	–	–	–	–	·	·	·	·
CCc1ccccc1NC(=O)CSc1nnc(-c2ccco2)n1N	–	–	-6.7	–	–	·	–	–	–	MrgX1 ant reconf=–
Cc1ccc(C)c(CN2C(=O)C3CCCN3c3ccc(C#N)cc32)c1 (stereo unspecified)	–	–	-5.6	–	–	·	–	–	–	MrgX1 ant reconf=–
O=C(NC(CO)(CO)CO)[C@@H]1CCCN1S(=O)(=O)c1cccc2cccnc12	·	·	–	–	–	·	·	·	·
COc1ccc(C(=O)NC(Nc2ccccc2)C(Cl)(Cl)Cl)cc1 (stereo unspecified)	–	–	–	–	–	·	·	·	·
Cc1cc(NS(=O)(=O)c2ccc(NC(=O)c3cc4cc(Br)ccc4oc3=O)cc2)no1	–	–	–	–	–	·	·	·	·
COc1cccc(-c2nn(-c3ccccc3)cc2CO)c1	–	–	–	12	–	–	–	–	–
SMILES	RGS4 block	RGS4 act	MrgX1 antag	MrgX1 PAM	MrgX1 agonist	MrgX1 PAM conf	HEK293 Ca flux	HEK293 Ca counter	HEK293 Ca cntr2	others
CC1(C)Cc2c(sc3ncnc(NN)c23)CO1	–	–	–	–	–	·	·	·	·
COc1ccc(OC)c(S(=O)(=O)Nc2ccc(OCC(=O)O)cc2)c1	–	–	–	–	–	·	·	·	·
O=C1C2CC=C(Cl)CC2C(=O)N1CCCCCCN1C(=O)C2CC=C(Cl)CC2C1=O (stereo unspecified)	–	–	–	6.49	–	–	–	–	–
COC1c2ccccc2C(=O)N1Cc1ccc(F)cc1 (stereo unspecified)	–	–	–	–	–	·	·	·	·
CCOc1ccc(S(=O)(=O)NCCC(=O)NCc2ccncc2)cc1	–	–	–	–	–	·	·	·	·
COc1cccc(-c2nn(-c3ccccc3)cc2C(=O)Nc2nccs2)c1	–	–	–	–	–	·	·	·	·
CCOC(=O)c1cccc(NC(=O)CSc2nc(N)cc(N)n2)c1	–	–	-7.7	–	–	·	–	–	–	MrgX1 ant reconf=–
CC1=C(C(=O)Nc2ccc(Cl)cc2)C2(CCCCC2)C(C(N)=O)C(=S)N1 (stereo unspecified)	–	–	–	12.5	–	–	–	–	–
CC1CCC(NC(=O)COC(=O)C2CC3CCCC(C2)C3=O)CC1 (stereo unspecified)	–	–	-7.9	–	–	·	–	–	–	MrgX1 ant reconf=–
CCC1=NN2C(=N)/C(=C/c3ccc(OS(=O)(=O)c4ccc(C)cc4)c(OC)c3)C(=O)N=C2S1	–	–	–	–	–	·	·	·	·
COc1ccc(NC(=O)CSc2ccccc2)c(OC)c1	–	–	-9.1	–	–	·	–	–	–	MrgX1 ant reconf=–
CCc1ccc(N(CC(=O)Nc2ccc(OC)cc2OC)S(C)(=O)=O)cc1	–	–	–	15	–	–	–	–	–
Cc1ccc(Cl)cc1NC(=O)[C@@H]1CCC(=O)N1C1OC(=O)c2ccccc21 (stereo partly specified)	–	–	-9.9	–	–	·	–	–	–	MrgX1 ant reconf=84%
N#CCCN(C(=O)COC(=O)C1CCN(S(=O)(=O)c2ccc3c(c2)OCCO3)CC1)c1ccccc1	–	–	–	–	–	·	·	·	·
CC(Oc1ccc(-n2cnnn2)cc1)C(=O)O (stereo unspecified)	–	–	–	–	–	·	·	·	·

Compound activity (PubChem BioAssay)
